# According to ChEMBL document CHEMBL4017508, “Design, Synthesis, and Biological Evaluation of Novel Type I1/2 p38α MAP Kinase Inhibitors with Excellent Selectivity, High Potency, and Prolonged Target Residence Time by Interfering with the R-Spine” (J Med Chem, 2017):
# Tested on: Liver
# Assay: Drug metabolism in rat liver microsomes assessed as metabolite formation after 180 mins in presence of NADPH by LC-MS analysis
# Format: ADME, microsome
# Details: 3 h
# Procedure, shortened: (§1)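 Incubation with rat liver microsomes for 180 min, run in triplicate; mean ± standard deviation reported. Parent decrease and percentage of formed metabolites were followed by LC-MS. Samples were dissolved in MeOH and separated on a C18 core-shell column at 20 °C. The gradient ran from 5 to 100% acetonitrile against water, both with 0.1% formic acid, at 500 μL/min. Detection used ESI+.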
row,SMILES,Drug metabolism
1,O=C(NCC(O)CO)c1ccc2c(c1)C(=O)c1ccc(Nc3ccc(F)c(NC(=O)C4CC4)c3)cc1CC2 (configuration not stated),Metabolite_Notdetected

# Tested on: not listed separately
# Assay: Metabolic stability in rat liver microsomes after 180 mins in presence of NADPH by LC-MS analysis
# Format: ADME, microsome
# Details: read-out: Stability
# Procedure, shortened: as §1
row,SMILES,remaining at 3 h [%]
1,CNC(=O)c1ccc2c(c1)C(=O)c1ccc(Nc3cccc(C(=O)NC4CC4)c3F)cc1CC2,61.6
2,O=C(NCC(O)CO)c1ccc2c(c1)C(=O)c1ccc(Nc3cc(NC(=O)c4cccs4)c(F)cc3F)cc1CC2 (configuration not stated),76.6
3,O=C(NCC(O)CO)c1ccc2c(c1)C(=O)c1ccc(Nc3ccc(F)c(NC(=O)C4CC4)c3)cc1CC2 (configuration not stated),95.2
4,O=C(NCC(O)CO)c1ccc2c(c1)C(=O)c1ccc(Nc3cc(NC(=O)c4cccs4)c(F)cc3F)cc1OC2 (configuration not stated),48.7
5,O=C(NCCN1CCOCC1)c1ccc2c(c1)C(=O)c1ccc(Nc3ccc(F)c(NC(=O)c4ccccc4)c3)cc1CC2 [FS-694],40.6

# Continued, values first:
row,remaining at 3 h [%],SMILES
1,66.7,O=C(NCCN1CCOCC1)c1ccc2c(c1)C(=O)c1ccc(Nc3cc(NC(=O)c4cccs4)c(F)cc3F)cc1CC2
2,79.5,CNC(=O)c1ccc2c(c1)C(=O)c1ccc(Nc3ccc(F)c(NC(=O)C4CC4)c3)cc1CC2
3,65.6,CNC(=O)c1ccc2c(c1)C(=O)c1ccc(Nc3ccc(F)c(NC(=O)c4ccccc4)c3)cc1CC2
4,66.9,O=C(NCCO)c1ccc2c(c1)C(=O)c1ccc(Nc3cc(NC(=O)c4cccs4)c(F)cc3F)cc1CC2
5,14.8,O=C(NCCN1CCOCC1)c1ccc2c(c1)C(=O)c1ccc(Nc3ccc(F)c(NC(=O)c4ccccc4)c3)cc1OC2
6,57.1,O=C(NCCN1CCOCC1)c1ccc2c(c1)C(=O)c1ccc(Nc3ccc(F)c(NC(=O)c4cccs4)c3)cc1CC2
